ChEMBL document CHEMBL1240503, “Design, synthesis and biological evaluation of new (E)- and (Z)-1,2,3-triaryl-2-propen-1-ones as selective COX-2 inhibitors” (Eur J Med Chem, 2010)

What follows are compounds tested against T1, Prostaglandin G/H synthase 1 (Ovis aries, UniProt P05979) (assay: Inhibition of ovine COX1 by chemiluminescence assay).
T1 sequence (P05979 whole entry): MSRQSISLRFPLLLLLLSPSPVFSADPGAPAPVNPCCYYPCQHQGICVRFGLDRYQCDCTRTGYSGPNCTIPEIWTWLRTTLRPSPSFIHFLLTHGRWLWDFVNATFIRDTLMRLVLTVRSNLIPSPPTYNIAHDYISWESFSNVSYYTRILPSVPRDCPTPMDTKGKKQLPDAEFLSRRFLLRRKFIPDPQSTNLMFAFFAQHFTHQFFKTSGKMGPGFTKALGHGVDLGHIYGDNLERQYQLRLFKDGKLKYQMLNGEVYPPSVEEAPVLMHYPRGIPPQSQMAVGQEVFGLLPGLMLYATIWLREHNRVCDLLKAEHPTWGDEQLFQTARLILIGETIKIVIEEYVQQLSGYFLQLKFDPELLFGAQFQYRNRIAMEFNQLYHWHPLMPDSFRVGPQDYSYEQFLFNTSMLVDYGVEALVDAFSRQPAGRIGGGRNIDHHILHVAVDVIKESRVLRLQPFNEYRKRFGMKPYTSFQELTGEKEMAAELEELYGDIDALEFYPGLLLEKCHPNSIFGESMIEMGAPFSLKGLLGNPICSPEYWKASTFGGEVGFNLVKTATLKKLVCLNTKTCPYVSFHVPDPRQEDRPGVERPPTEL
Method in brief: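 Enzyme activity read as arachidonate-induced luminescence, taken as a real-time index of COX catalytic turnover; inhibition measured as loss of this luminescence signal.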

IC50 [µM] | Compound
13.3 | CS(=O)(=O)c1ccc(C(=O)/C(=C/c2ccccc2)c2ccccc2)cc1
14.3 | CS(=O)(=O)c1ccc(C(=O)/C(=C\c2ccccc2)c2ccccc2)cc1
12.6 | CS(=O)(=O)c1ccc(C(=O)/C(=C/c2ccc(F)cc2)c2ccccc2)cc1
30.9 | CS(=O)(=O)c1ccc(C(=O)/C(=C\c2ccc(F)cc2)c2ccccc2)cc1
10.4 | Cc1ccc(/C=C(/C(=O)c2ccc(S(C)(=O)=O)cc2)c2ccccc2)cc1
12.2 | Cc1ccc(/C=C(\C(=O)c2ccc(S(C)(=O)=O)cc2)c2ccccc2)cc1
10.7 | COc1ccc(/C=C(/C(=O)c2ccc(S(C)(=O)=O)cc2)c2ccccc2)cc1
18.4 | COc1ccc(/C=C(\C(=O)c2ccc(S(C)(=O)=O)cc2)c2ccccc2)cc1
14.4 | CS(=O)(=O)c1ccc(C(=O)/C(=C/c2ccc(O)cc2)c2ccccc2)cc1
13.1 | CS(=O)(=O)c1ccc(C(=O)/C(=C/c2cccs2)c2ccccc2)cc1
12.4 | CS(=O)(=O)c1ccc(C(=O)C(=Cc2ccncc2)c2ccccc2)cc1 (mixture of isomers)
